Laboratory results as given in ChEMBL document CHEMBL2062455, “Daphmacromines A-J, alkaloids from Daphniphyllum macropodum” (J Nat Prod, 2012).

Assays:
[1] = tested on: SW480; assay: Cytotoxicity against human SW480 cells after 48 hrs by MTT assay; assay type: functional, cell-based; conditions: SW480, 48 h
Method in brief: (§1)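 Cells kept in DMEM or RPMI-1640 with 10% FBS at 37 °C, 5% CO2. Initial density 5 × 10^3 to 1 × 10^4 cells/mL. Adherent cells attached 12 h before dosing; suspension cells seeded just before dosing. Compounds at 40 μM, triplicate, 48 h, cisplatin and paclitaxel as positive controls. MTT then 4 h at 37 °C, SDS lysis, OD 595 nm. IC50 by Reed–Muench method.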

[2] = tested on: A549; assay: Cytotoxicity against human A549 cells after 48 hrs by MTT assay; assay type: functional, cell-based; conditions: A549, 48 h; method in brief: as §1
[3] = tested on: HL-60; assay: Cytotoxicity against human HL60 cells after 48 hrs by MTT assay; assay type: functional, cell-based; conditions: HL-60, 48 h; method in brief: as §1
[4] = Toxicity in brine shrimp assessed as mortality at […] after 24 hrs by microscopic analysis; assay type: organism-based; conditions: artemia salina, in vivo; read-out: Activity
Method in brief: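 Artemia salina eggs hatched in artificial seawater for 48 h at 28 °C to give nauplii. Compounds dissolved in DMSO, then diluted in artificial seawater to 100, 50 and 10 mg/L and tested in triplicate, with DMSO control wells. 15−25 nauplii per well, covered plate, 28 °C, 24 h. Nonmotile nauplii were scored as dead under the microscope.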

[5] = tested on: SMMC-7721; assay: Cytotoxicity against human SMMC7721 cells after 48 hrs by MTT assay; assay type: functional, cell-based; conditions: SMMC-7721, 48 h; method in brief: as §1
[6] = tested on: MCF7; assay: Cytotoxicity against human MCF7 cells after 48 hrs by MTT assay; assay type: functional, cell-based; conditions: MCF7, 48 h; method in brief: as §1

Compound	IC50 [1]	IC50 [2]	IC50 [3]	mortality at 24 h [4]	IC50 [5]	IC50 [6]
COC(=O)[C@@H]1C[C@@]23C(=O)N4C[C@@H](CCC5=C2[C@@H]1CC5)[C@]3(CO)/C=C\C(=O)[C@H](C)C4	> 40 µM	> 40 µM	> 40 µM	38.3%	> 40 µM	> 40 µM
COC(=O)[C@@H]1C[C@@]23C4=C(CC[C@@H]5CN6C[C@@H](C)[C@@H](C=C[C@@]52C=O)[C@]63O)CC[C@@H]41 [DAPHHIMALENINE B]	> 40 µM	> 40 µM	> 40 µM	64.9%	> 40 µM	> 40 µM
CCOC(=O)[C@@H]1C[C@@]23CN(C)C[C@@H](CCC4=C2[C@@H]1CC4=O)C31CC[C@](CC)(OC)OC1 (stereo partly specified) [DAPHMACROMINE A]	> 40 µM	> 40 µM	> 40 µM	41%	> 40 µM	> 40 µM
CCOC(=O)[C@@H]1C[C@@]23CN(C)C[C@@H](CCC4=C2[C@H]1CC4=O)C31CC[C@](CC)(OC)OC1 (stereo partly specified) [DAPHMACROMINE B]	> 40 µM	> 40 µM	> 40 µM	49.9%	> 40 µM	> 40 µM
CCO[C@@]1(CC)CCC2(CO1)[C@@H]1CCC3=C4[C@H](CC3=O)[C@H](C(=O)OC)C[C@@]42CN(C)C1 (stereo partly specified) [DAPHMACROMINE C]	> 40 µM	> 40 µM	> 40 µM	50.9%	> 40 µM	> 40 µM
CCO[C@@]1(CC)CCC2(CO1)[C@@H]1CCC3=C4[C@@H](CC3=O)[C@H](C(=O)OC)C[C@@]42CN(C)C1 (stereo partly specified) [DAPHMACROMINE D]	> 40 µM	> 40 µM	> 40 µM	53.8%	> 40 µM	> 40 µM
CC[C@]1(OC)CCC2(CO1)[C@@H]1CCC3=C4[C@H](CC3=O)[C@H](C(=O)OC)C[C@@]42CN(C)C1 (stereo partly specified) [DAPHMACROMINE E]	> 40 µM	> 40 µM	> 40 µM	70.9%	> 40 µM	> 40 µM
CC[C@@]1(OC)CCC2(CO1)[C@@H]1CCC3=C4[C@H](CC3=O)[C@H](C(=O)OC)C[C@@]42CN(C)C1 (stereo partly specified) [DAPHMACROMINE F]	> 40 µM	> 40 µM	> 40 µM	45%	> 40 µM	> 40 µM
CC[C@]1(OC)CCC2(CO1)[C@@H]1CCC3=C4[C@@H](CC3=O)[C@H](C(=O)OC)C[C@@]42CN(C)C1 (stereo partly specified) [DAPHMACROMINE G]	> 40 µM	> 40 µM	> 40 µM	67.7%	> 40 µM	> 40 µM
COC(=O)[C@@H]1C[C@@]23CN(C)C[C@@H](CCC4=C2[C@H]1CC4=O)C31CC[C@@](O)(C(C)C)OC1 (stereo partly specified) [DAPHMACROMINE H]	> 40 µM	> 40 µM	> 40 µM	–	> 40 µM	> 40 µM
CCC1=CCC2(CO1)[C@@H]1CCC3=C4[C@H](CC3=O)[C@H](C(=O)OC)C[C@@]42CN(C)C1 (stereo partly specified) [DAPHMACROMINE I]	> 40 µM	> 40 µM	> 40 µM	64.6%	> 40 µM	> 40 µM
COC(=O)[C@@H]1C[C@@]23CN(C)C[C@@H](CCC4=C2[C@@H]1CC4=O)C31CC=C(C(C)C)OC1 (stereo partly specified) [DAPHMACROMINE J]	> 40 µM	> 40 µM	> 40 µM	55.2%	> 40 µM	> 40 µM
COC(=O)[C@@H]1C[C@@]23C4=C(CC[C@@H]5CN6C[C@@H](C)[C@@H](C[C@@H](O)[C@@]52CO)[C@]63O)CC[C@@H]41 [DAPHNEZOMINE K]	> 40 µM	> 40 µM	> 40 µM	0%	> 40 µM	> 40 µM
COC(=O)[C@@H]1C[C@]23C4=NC[C@@H](C)[C@]45C[C@@H](OC(C)=O)[C@@]2(COC(C)=O)[C@H](CCC2=C3[C@@H]1CC2)[C@H]5O [DAPHTENIDINE C]	> 40 µM	> 40 µM	> 40 µM	31.8%	> 40 µM	> 40 µM
COC(=O)[C@@H]1C[C@@]23C4=C(CC[C@@H]5CN6C[C@@H](C)[C@@H](C[C@@H](OC(C)=O)[C@@]52COC(C)=O)C63)CC[C@@H]41 [DEOXYYUZURIMINE]	> 40 µM	> 40 µM	> 40 µM	81.8%	> 40 µM	> 40 µM
COC(=O)[C@@H]1C[C@@]23C4=C(CC[C@@H]5CN6C[C@H](C)[C@@](O)(C=C[C@@]52C=O)[C@]63O)CC[C@@H]41 [YUZURIMINE C]	> 40 µM	> 40 µM	> 40 µM	80.6%	> 40 µM	> 40 µM
COC(=O)[C@@H]1C[C@@]23C4=C(CC[C@@H]5CN6C[C@@H](C)[C@@H](C[C@@H](OC(C)=O)[C@@]52COC(C)=O)[C@]63O)CC[C@@H]41 [YUZURIMINE]	> 40 µM	> 40 µM	> 40 µM	70.8%	> 40 µM	> 40 µM
